Most compounds without a hit are left out; they make up all but 1.8% or so of the library.
TLR4-MyD88 BLA – inhibitors of TLR4-MyD88 association in cells, primary screen, cell-based, HeLa CL3-4, BLA complementation, FRET ratio. Toll-like receptor 4 (Homo sapiens) + Myeloid differentiation primary response protein …. HeLa CL3-4 TLR4/MyD88 BLA complementation. inhibition, % at 8.4 µM. 0.18% of 200,000 active; in the data active = inhibition above about 25%;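 also: 0% = vehicle and 100% = reference inhibitor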
MC4R barr agon – MC4R agonists recruiting beta-arrestin, primary screen, cell-based, luminescence, agonist arm of biased-ligand search | activation, % at 8.9 µM | U2OS MC4R beta-arrestin complementation; percent of melanotan II response, DMSO zero | 0.98% of 360,000 active | Melanocortin receptor 4 (Homo sapiens), P32245;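 active = activation above a per-plate cutoff, the mean activation of sample wells on that plate plus 3 SD, cut at about 8% in these data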
MC4R antag cAMP – MC4R antagonists of cAMP signaling, primary screen, cell-based, TR-FRET, antagonist arm of biased-ligand search; inhibition, % at 6.5 µM; Melanocortin receptor 4 (Homo sapiens), P32245; 0.48% of 360,000 active; MC4R-expressing cells, MTII-stimulated cAMP, LANCE TR-FRET;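 active = inhibition above its plate's cutoff, the mean of tested wells on that plate plus 3 SD, cut at about 29% in these data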;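 also: 0% = Melanotan II alone and 100% = Melanotan II plus saturating MCL0020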
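Material – human MC4R-expressing U2OS cells · Repeats – no replicates · Detection – TR-FRET with Eu-cAMP and labeled anti-cAMP, 671 nm · Times – compound 30 min, challenge 1 h, detection 1 h · Compound – single nominal compound dose of 6.5 µM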
TLR9-MyD88 inh – inhibitors of TLR9-MyD88 association in cells, primary screen, cell-based, CHO, BLA complementation, fluorescence | inhibition, % at 4.98 µM | AID 504734, 2011 | Toll-like receptor 9 (Homo sapiens) + Myeloid differentiation primary response protein … | 0.21% of 340,000 active | CCF4 FRET ratio;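 active = inhibition above the mean over all tested compounds plus 3 SD, cut at about 21% in these data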;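 also: 0% = DMSO only wells and 100% = clavulanate BLA inhibitor control wells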
NOD2 RIPK2 PPI – NOD2-RIPK2 binding disruptors in cells, primary screen, fluorescence, CHO cells, BLA complementation | AID 624267, 2012 | inhibition, % at 4.98 µM | Receptor-interacting serine/threonine-protein kinase 2 (Homo sapiens), O43353 | 0.38% of 360,000 active | CCF4 ratio; in the data active = inhibition above about 21%;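 also: 0% = vehicle only and 100% = reference blocker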
Target sequence (O43353 whole entry, looked up): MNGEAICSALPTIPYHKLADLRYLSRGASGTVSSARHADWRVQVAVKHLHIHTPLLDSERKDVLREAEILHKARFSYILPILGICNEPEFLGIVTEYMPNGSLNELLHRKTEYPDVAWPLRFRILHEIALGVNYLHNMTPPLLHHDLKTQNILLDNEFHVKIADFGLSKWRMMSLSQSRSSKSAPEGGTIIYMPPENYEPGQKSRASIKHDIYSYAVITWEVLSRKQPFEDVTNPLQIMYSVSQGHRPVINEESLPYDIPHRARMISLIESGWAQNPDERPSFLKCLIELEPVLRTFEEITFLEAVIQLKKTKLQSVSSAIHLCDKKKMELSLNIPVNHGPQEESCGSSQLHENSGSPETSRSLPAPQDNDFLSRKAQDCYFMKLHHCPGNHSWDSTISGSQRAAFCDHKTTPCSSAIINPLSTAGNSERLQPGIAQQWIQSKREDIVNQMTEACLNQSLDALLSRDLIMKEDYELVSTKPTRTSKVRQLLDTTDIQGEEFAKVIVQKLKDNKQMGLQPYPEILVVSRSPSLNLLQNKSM
U2OS cAMP counter – nonselective cAMP signaling inhibitors, parental cells, counter-screen for MC4R biased antagonist project, cell-based, TR-FRET, U2OS, forskolin, triplicate; inhibition, % at 6.5 µM; AID 602193, 2012; LANCE TR-FRET; shares compounds with MC4R antag cAMP; 26% of 1,600 active;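 active = mean inhibition over triplicates above the low-control well mean plus 3 SD, set per campaign, cut at about 13% in these data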;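 also: signal is single emission at 671 nm which falls as cellular cAMP rises; 0% = forskolin-stimulated wells and 100% = buffer without forskolin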
MC4R antag conf – MC4R cAMP antagonists, retest, confirmation, cell-based, TR-FRET | shares compounds with MC4R antag cAMP | MC4R-expressing cells, MTII-stimulated cAMP | inhibition, % at 6.5 µM | 27% of 1,600 active | AID 602195, 2012; in the data active = inhibition above about 29%;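 also: 0% = agonist stimulated wells alone and 100% = agonist stimulated wells plus saturating reference antagonist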
* hit, by the source's call; x = no result given; + = active, no number.

SMILES	TLR4-MyD88 BLA	MC4R barr agon	MC4R antag cAMP	TLR9-MyD88 inh	NOD2 RIPK2 PPI	U2OS cAMP counter	MC4R antag conf
CC(C)(C)c1ccc(OCCCn2ccnc2)cc1	x	-0.2	3.9	5.7	-2.9	x	x
COc1ccc(-n2c(CN3CCN(c4ccccn4)CC3)nc3ccc([N+](=O)[O-])cc3c2=O)c(OC)c1	0.8	-1.3	38.1*	0.3	-5.0	0.8	7.2
c1ccc(COc2ncnc3c2ncn3CCCNCCN2CCOCC2)cc1	x	-1.9	0.4	0.5	0.6	x	x
CC(Oc1ccc2ccccc2c1)C(=O)NNC(=O)Nc1ccccc1 (centres undefined)	x	3.1	1.1	-9.8	-0.8	x	x
COc1ccc(NC(=O)CSc2ccc3nnc(-c4cccnc4)n3n2)cc1OC	x	-2.0	-0.6	-13.5	-3.7	x	x
Cc1ccc(-n2nc(-c3ccc(OC(F)(F)F)cc3)cc2N)cc1C	x	4.2	29.2*	x	-7.5	3.9	8.0
CCCCCOC(=O)Cn1c(=O)oc2ccccc21	0.4	1.3	21.3	4.6	-1.9	x	x
Cc1ccc(CNC(=O)CCC(=O)n2ncc3cc(C)ccc32)cc1	x	1.5	4.8	2.3	-3.4	x	x
CCSc1nnc(-c2ccccc2SC)o1	-8.5	-1.8	30.0*	3.3	0.0	8.1	9.6
CC(=O)c1c(C)nn(CC(=O)NC2CCCN(Cc3ccc(CC(C)C)cc3)C2)c1C (centres undefined)	x	-3.5	0.7	-8.6	6.0	x	x
O=C(NCc1ccccc1)c1c(Cl)nc(Cl)c(Cl)c1Cl	x	0.3	64.0*	20.1	15.3	45.3*	64.4*
C=CC[C@H](CC(=O)N(CCO)Cc1ccccc1)C(=O)N[C@H](COC(=O)[C@@H](CC=C)Cc1ccc(F)cc1)Cc1c[nH]c2ccccc12	x	0.4	22.5	2.1	4.2	x	x
O=C(NCCCCc1ccccc1)c1ccccc1Br	x	2.7	15.1	x	0.1	x	x
CCOC(=O)c1cnc2ccc(OCC)cc2c1NCc1ccccc1OC	2.8	1.7	47.5*	-14.4	-8.3	16.4*	47.6*
O=C(/C=C/c1ccco1)OCc1nnc(-c2ccc(Cl)cc2)o1	13.0	-2.1	31.6*	-2.3	-3.8	0.5	-8.2
Cc1cnc(C(=O)OCC(=O)c2ccc(Br)s2)cn1	x	-1.4	29.9*	1.1	5.1	13.3*	24.8
CC(C)Oc1ccc(CNC(=O)Cn2c(=O)c3cccn3c3cccnc32)cc1	x	-1.9	8.3	-12.2	-4.1	x	x
COc1ccc(NC(=O)CN(C)CC(=O)Nc2ccc(Cl)c(S(=O)(=O)N(C)C)c2)cc1	3.8	-1.9	-2.0	-8.0	-3.7	x	x
CCOC(=O)c1cc(S(=O)(=O)Nc2ccc(OC)cc2OC)cn1C	x	1.4	1.6	3.1	0.1	x	x
Cc1nc(N2CCC(C)CC2)c2c(C)c(C(=O)Nc3ccccc3C(F)(F)F)sc2n1	-7.3	2.4	29.7*	-1.9	-2.2	2.1	18.2
COc1ccc(/C=C/CN2CCC(n3nccc3NC(=O)C3CCCC3)CC2)cc1	x	-4.0	-0.9	-2.4	-4.4	x	x
CCOC(=O)CNC(=S)N(CCCN1CCCCCC1)Cc1cccs1	-9.8	0.2	33.9*	-0.5	2.8	0.8	0.4
Cc1ccc(N(CCC#N)C(=O)CSc2nnc3ccccn23)cc1	x	-1.5	1.9	-1.2	6.2	x	x
CCN(CC(=O)Nc1c(F)cccc1F)C(=O)CCN1C(=O)c2cccc([N+](=O)[O-])c2C1=O	x	-1.8	36.5*	-10.1	-6.2	15.5*	49.4*
Nc1ccc(S(=O)(=O)NCC(=O)OCCOc2ccccc2)cc1[N+](=O)[O-]	x	-3.6	32.6*	2.2	0.0	26.9*	24.3
SMILES	TLR4-MyD88 BLA	MC4R barr agon	MC4R antag cAMP	TLR9-MyD88 inh	NOD2 RIPK2 PPI	U2OS cAMP counter	MC4R antag conf
O=C(O)c1cccc(S(=O)(=O)Nc2ccccc2-c2ccccc2)c1	-6.4	0.4	29.1*	-0.3	0.0	2.9	-8.3
CCOC(=O)c1c(C)oc2ccc(O)c(CN(C)C)c12	-14.2	-1.0	3.3	11.0	-10.2	x	x
O=C(Nc1nccs1)c1ccc(COc2ccccc2)o1	x	1.3	1.1	-10.6	-2.0	x	x
COc1ccc(NS(=O)(=O)c2ccc(-n3cnnn3)cc2)cc1OC	x	1.5	29.4*	-9.0	-0.9	2.8	-16.8
CCCCn1c(=O)[nH]c(=O)c2c1nc(-c1ccc(C#N)cc1)n2C1CCCC1	-2.4	0.3	28.5*	2.4	5.5	3.1	7.6
CCc1ccc(OCC(=O)NC(NC(=S)Nc2ccccc2OC)C(Cl)(Cl)Cl)cc1 (centres undefined)	7.3	3.9	38.3*	-0.6	2.7	1.2	27.1
O=C(CC1C(=O)NCCN1CC1CCCCC1)NCc1cccc(F)c1F (centres undefined)	-2.7	2.6	29.5*	3.5	6.7	0.5	-1.4
Cn1c(-c2ccccc2)n[nH]c1=S	x	-2.0	32.7*	-14.3	-6.4	3.3	7.5
O=C(Nc1cc(S(=O)(=O)N2CCCCC2)ccc1Cl)c1ccccc1NS(=O)(=O)c1ccc(F)cc1	10.9	3.3	30.6*	-10.5	-11.9	1.3	5.0
C#CC(=O)N(c1ccc(OC)c(OC)c1)C(C(=O)NC1CCCC1)c1cccs1 (centres undefined)	15.9	10.5*	61.7*	3.5	3.9	-35.9	63.3*
CCOC(=O)c1ccc(NCc2cccnc2)cc1	x	1.1	14.0	-1.9	6.7	x	x
O=C(O)c1cnn(-c2nc(-c3cccc([N+](=O)[O-])c3)cs2)c1C(F)(F)F	x	0.1	33.3*	-1.2	9.7	1.4	2.6
CCOc1ccc2c(ccc(/C=C/c3cc(C)c4cccnc4c3O)[n+]2C)c1	x	0.9	50.1*	-26.8	-16.1	-9.1	38.2*
O=[N+]([O-])c1ccccc1N/N=C/c1c[nH]c2ccccc12	-16.1	3.0	-0.4	-5.5	-7.0	x	x
C[C@H]1Cn2cnc(C(=O)Nc3ccccc3)c2C(=O)N1	x	-0.7	31.0*	-0.9	-5.9	-1.1	-0.8
CCS(=O)(=O)c1ncc(Cl)c(C(=O)Nc2ccc(S(=O)(=O)N3CCCC(C)C3)cc2)n1 (centres undefined)	x	-4.2	41.1*	1.8	13.5	-40.9	19.6
CC(NC(=O)Cc1ccccc1)C(=O)O (centres undefined)	x	0.4	-0.9	-16.6	-8.2	x	x
COc1cccc(-n2c(C)cc(/C=C3/C(=N)N4C(=NC3=O)SN=C4S(C)(=O)=O)c2C)c1	4.3	0.0	29.0*	-10.3	0.7	-7.4	-25.7

Screening data deposited in PubChem by The Scripps Research Institute Molecular Screening Center.
